The source made the active and inactive calls. The rule behind the calls is not given here.
What was measured:
Microglia = assay: Suppression of LPS-induced NO production in Sprague-Dawley rat microglia after 24 hrs; type: functional, cell-based
In short: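 Primary microglia from postnatal day-1 Sprague–Dawley rat cortex, grown 10–14 days in MEM/10% FBS, detached by shaking and replated. Cells given LPS 1 µg/mL with compound (1, 5, 10, 20 µM) for 24 h at 37 °C. Supernatant nitrite measured by Griess reaction at 540 nm. Three independent experiments in triplicate.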

[1] = DPPH radical scavenging activity; type: functional
In short: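 Compound mixed with 0.1 mM acetic acid buffer and warmed to 25 °C for 5 min, then 0.2 mM DPPH in ethanol added. Absorbance read at 517 nm after 30 min. Scavenging rate (%) = {1 − (A − C)/B} × 100, with sample, colour-contrast and blank absorbances. 50% scavenging concentration calculated from the scavenging rate.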

Cortical neurone [2] = assay: Inhibition of glutamate-induced neurotoxicity in mouse cortical neurons assessed as cell death at 10 uM after 24 hrs relative to NMDA; type: functional
In short: (§1)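 Mixed cortical neuron/glia cultures from fetal day-15 mouse cortex, on poly-D-lysine/laminin. Cytosine arabinoside 10 uM from DIV 6. Cultures exposed in serum-free MEM to 60 µM glutamate plus compound for 24 h at 37 °C. Viability by WST-1 (1:10, 2 h, 37 °C), read at 450 nm with 650 nm reference and normalized to untreated wells. Three independent experiments in triplicate.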

Cortical neurone [3] = assay: Inhibition of glutamate-induced neurotoxicity in mouse cortical neurons assessed as cell death at 5 uM after 24 hrs relative to NMDA; type: functional; in short: as §1

Row | Compound | Activity (Microglia) | IC50 [1] | Activity (Cortical neurone [2]) | Activity (Cortical neurone [3])
1 | COc1cc(/C=C/C(=O)c2ccc(OC)c(F)c2)ccc1O | Active | 52.5 µM | – | –
2 | COc1cc(/C=C/C(=O)c2c(O)c3ccccc3oc2=O)ccc1O | Active | 52.5 µM | Active | Active
3 | COc1cc(/C=C/C(=O)c2c(O)c3ccccc3oc2=O)ccc1O[Si](C)(C)C(C)(C)C | Active | 45.5 µM | – | –
4 | COc1cc(/C=C/C(=O)c2ccc(C(F)(F)F)cc2)ccc1O | Active | 43.8 µM | – | –
5 | COc1cc(/C=C/C(=O)c2ccc([Si](C)(C)C)cc2)ccc1O | Active | 52.8 µM | – | –
6 | COc1cc(/C=C/C(=O)c2cc(F)c(F)c(F)c2)ccc1O | Active | 53.2 µM | Active | Active
7 | COc1cc(/C=C/C(=O)c2ccc3c(c2)OCO3)ccc1O | Active | 46 µM | Active | Active
8 | COc1cc(/C=C/C=O)ccc1O [CONIFERYL ALDEHYDE] | – | 64.6 µM | – | –
